Screening data as filed in PubChem BioAssay.
PGC1a Ac signal = raises PGC1a acetylation signal in U2OS cells; U2OS PGC1a acetylation AlphaScreen, overnight; activation, % at 15.6 µM; actives 0.21% (n = 350,000); AID 651723;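 active = every replicate reaching activation of at least 50%, whatever the mean replicate activation; inconclusive = replicates that disagree or another doubt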;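 note: hits raise the AlphaScreen acetylation signal above neutral controls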
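detection = AlphaScreen lysate read | assay system = U2OS cells expressing flag-PGC1a plus GCN5 | input = 7000 cells/well | dosing = one concentration | times = compound overnight at 37 °C, each detection step 1 h RT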
G6PC hep suppr = PGC-1a acetylation activators affecting G6PC expression in hepatocytes; 240 tested, under 10 active; shares compounds with PGC1a Ac signal; primary mouse hepatocytes, G6PC mRNA qPCR, forskolin; G6PC suppression (normalized activity, % of positive control; higher = more suppression), % at 26 µM;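 active = dose curves showing G6PC suppression whose half-maximal dose is at most twice the top valid dose; inconclusive = flat curves with moderate negative activity, or unreliable fits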;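 note: G6PC expression relative to GAPDH housekeeping gene as delta delta Ct; 0% = median of neutral control wells and 100% = median of positive control wells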
Hep PCK1 suppr = PGC-1a acetylation activator altering hepatocyte PCK1 expression | PCK1 expression decrease, unspecified at 26 µM | 230 tested, under 10 active | AID 743465 | primary mouse hepatocytes, PCK1 mRNA qPCR, forskolin-stimulated | shares compounds with PGC1a Ac signal;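 active = compounds lowering PCK1 expression whose fitted half-maximal concentration is at most twice the top tested dose; inconclusive = flat fit with moderate opposite-direction effect, or poor fit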;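 note: values are delta delta Ct of PCK1 relative to GAPDH; higher delta delta Ct means lower PCK1 expression so positive values indicate hits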
Hep PGC-1a down = PGC-1a acetylation activators affecting PGC-1a expression in hepatocytes; max activity (PGC-1a expression decrease), %; 240 tested, under 10 active; primary mouse hepatocytes, PGC-1a mRNA qPCR, forskolin; top dose 26 µM; AID 743467; shares compounds with PGC1a Ac signal;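 active = compound lowering PGC-1a expression with fitted half-maximal concentration at most twice its top tested dose; inconclusive = flat curve with moderate opposite-direction effect, or poor fit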;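 note: 0% = neutral control wells median and 100% = positive control wells median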
* hit, by the source's call; ? = inconclusive; nt = not tested or not shown; [ ] = remark or other dose. The list is a sample of the results.

SMILES | PGC1a Ac signal | G6PC hep suppr | Hep PCK1 suppr | Hep PGC-1a down
C[C@H]1CN([C@@H](C)CO)C(=O)c2cccc(NC(=O)c3ccncc3)c2O[C@H]1CN(C)C(=O)Nc1ccc2c(c1)OCO2 | -42 | nt | nt | nt
CCN(CC)Cc1c(O)ccc2c([N+](=O)[O-])c(C)n(-c3ccc(OC)cc3)c12 | -46 | nt | nt | nt
O=S(=O)(NC12CC3CC(CC(C3)C1)C2)c1ccc(F)cc1 | 60* | -27 | 28 | 50
Cc1cc(N2CCN(C)CC2)nc(=S)[nH]1 | -53 | nt | nt | nt
CC(=O)c1cc(-c2ccccc2)n(CCC(=O)NC2CCCCC2)c1C | ? | -16 | 18 | 35
Cc1ccc(S(=O)(=O)N2CCN(C(=O)CSc3nc4ccccc4c(=O)[nH]3)CC2)c(C)c1 | -44 | nt | nt | nt
CCOc1cc(CNC2CCCC2)cc(Cl)c1OCc1ccc(F)cc1 | -78 | nt | nt | nt
Cc1cc(C(=O)NNC(=S)NCc2ccccc2)no1 | -45 | nt | nt | nt
CN(C)CCOc1ccc2c(c1)C(=O)C(=Cc1ncc([N+](=O)[O-])n1C)C2 | -93 | nt | nt | nt
Cc1ccc(S(=O)(=O)N[C@H]2C=C[C@@H](CC(=O)NCCN3CCCCC3)O[C@H]2CO)cc1 | -105 | nt | 33 | 41
COc1ccc(S(=O)(=O)N2CC[C@@H]3[C@H](CO)Nc4ccc(-c5ccccc5F)cc4[C@@H]32)cc1 | 51* | nt | nt | nt
Cc1ccc(Cl)cc1NC(=O)Cn1nc(-c2cccs2)ccc1=O | -40 | -7 | -25 | 17
Cc1ccc(-c2ccc(/C=N/NC(=O)Cc3nnc(N)s3)o2)cc1Cl | -43 | nt | nt | nt
COC(=O)COc1c(/C=C\c2nc(O)c([N+](=O)[O-])c(=O)[nH]2)cccc1OC | -55 | nt | nt | nt
Cc1cc(NC(=O)CCS(=O)(=O)c2nc(-c3ccccc3)cc(C(F)(F)F)n2)no1 | -90 | nt | nt | nt
CC(C)n1c(N2CCN(CC(=O)NCc3cccs3)CC2)nc2ccccc21 | nt | 35 | 26 | 68
CCCc1nc2c(=O)n(C)c(=O)nc-2n(C)n1 | -75 | nt | nt | nt
Cc1noc(C)c1S(=O)(=O)N(C)C[C@H]1Oc2ccc(NC(=O)Nc3ccccc3)cc2CC(=O)N([C@H](C)CO)C[C@H]1C | -56 | nt | nt | nt
O=C(c1ccc(CN2CCOCC2)cc1)N1CCN(Cc2ccccc2)CC1 | -43 | nt | nt | nt
O=C(CN1CCC(Cn2cnc3ccccc32)CC1)NCc1ccco1 | nt | 1 | -2.4 | 14
Cc1cc(S(=O)(=O)NC(C)C)ccc1OCC(=O)Nc1ccc2c(c1)OCCO2 | -110 | nt | nt | nt
O=C1Nc2ccccc2N=C(c2ccccc2)C1N(Cc1ccc(F)cc1)C(=O)c1cccnc1 (stereo not given) | -41 | nt | nt | nt
COc1ccc(S(=O)(=O)N(C)CC(=O)Nc2cccc(C(C)=O)c2)cc1Cl | ? | 17 | 13 | ?
